Source: PubChem
C2C12 statin: protects C2C12 myotubes from simvastatin toxicity | hit rate 0.78% among 330,000 | AID 602340 | rescue of ATP level, % at 7.49 µM | ATP luminescence, 48 h; scaled: DMSO 0, geranylgeraniol control 100;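 active = mean ATP rescue above about 67%, or every replicate alone reaching that limit, limit read from the data, passing the limit was not always enough; inconclusive = no clear call, values can overlap the other calls; inactive = mean under the limit and some replicate under it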;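 also: myotubes were challenged with 10 µM simvastatin during compound exposure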
E-sel inducer: E-selectin induction on HUVECs. P16581. HUVEC E-selectin immunofluorescence imaging; normalized: neutral wells 0, TNF-alpha wells 100. activation, % at 7.58 µM. hit rate 0.37% among 260,000;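 active = mean E-selectin-positive cell signal at least 10% of the positive control, reached in at least 60% of replicates, without over 20% cell loss; inconclusive = no rule given, readout overlaps actives, possibly toxicity-flagged; inactive = the rest, including those meeting only one limit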
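System: HUVEC / Compound: single concentration / Signal: immunofluorescence imaging / Read-out: percent E-selectin-positive cells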
DENV2 CPE rescue: protects cells from dengue virus 2 cytopathic effect; DENV2-infected cells, cytopathic effect rescue, plate reader; CPE inhibition, % at 9.99 µM; hit rate 1.7% among 350,000; AID 651640; in the data active = CPE inhibition above about 20%, passing the limit was not always enough; inconclusive = no clear call, values can overlap the other calls; tested in BHK-21 cells;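 also: 0% = median of neutral control wells and 100% = median of positive control wells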
* = called active by the depositor; ? = inconclusive; . = no result given. This is a sample that favours compounds with a hit; in the whole collection about 2.2% have one here.

SMILES	C2C12 statin	E-sel inducer	DENV2 CPE rescue
COc1ccc(-c2cnc3c(c2)C(=O)N([C@H](C)CO)C[C@@H](C)[C@H](CN(C)Cc2ccc(C(=O)O)cc2)O3)cc1	-24.9	-0.1	?
CSc1nc(NC(C)=O)nc(C)c1Cl	146.8*	.	.
COc1ccc(S(=O)(=O)N(C)C[C@H]2OCCCC[C@H](C)Oc3ccc(NS(=O)(=O)c4ccc(F)cc4)cc3C(=O)N([C@H](C)CO)C[C@H]2C)cc1	-5.6	0.6	-1.6
CC(C)NC(=O)N(C)C[C@H]1Oc2c(NC(=O)CCCCCC(=O)Nc3ccccc3N)cccc2C(=O)N([C@@H](C)CO)C[C@H]1C	.	40.4*	2.0
C[C@H](NC(=O)C[C@H]1C[C@@H]2c3cc(NC(=O)Cc4ccncc4)ccc3O[C@@H]2[C@@H](CO)O1)c1ccccc1	-1.5	0.1	-4.4
CNC(=O)C[C@H]1CC[C@@H]2[C@@H](COc3ccc(NC(=O)Nc4ccc(F)c(F)c4)cc3C(=O)N2C)O1	10.7	0.0	0.6
COc1cccc(C(=O)Nc2ccc3[nH]c(=O)[nH]c3c2)c1OC	7.4	0.1	-0.2
Cc1cccc(N(CC(=O)NC(C)(C)C)C(=O)CNC(=O)c2cccs2)c1C	3.5	0.1	43.5*
COc1ccc(C2C3C=CCC(c4cccc(-c5ccc(C)cc5)c4)C3C(=O)N2Cc2ccccc2)cc1Cl (centres undefined)	-5.4	-0.1	-7.7
C[C@H](CO)N1C[C@H](C)[C@H](CN(C)Cc2ccc3c(c2)OCO3)Oc2ncc(C#Cc3ccccc3)cc2C1=O	14.1	-0.7	-5.9
COCCNC[C@H]1[C@@H](c2ccccc2)[C@@H](CO)N1c1nc(C)c(C)s1	-19.1	-0.1	-4.7
C[C@@H]1CN([C@H](C)CO)S(=O)(=O)c2ccc(C#C[C@@H](C)O)cc2O[C@H]1CN(C)Cc1ccccn1	0.2	0.4	30.5*
C[C@@H]1CCCCO[C@@H](CN(C)Cc2ccc(C(=O)O)cc2)[C@H](C)CN([C@H](C)CO)C(=O)c2cc(NC(=O)CCCN(C)C)ccc2O1	.	-0.1	-4.7
COc1ccc(-c2cc(-c3cc(OC)ccc3O)[nH]n2)cc1	-3.2	.	.
COC(=O)C[C@@H]1C=C[C@@H](NC(=O)Nc2ccc(C(F)(F)F)cc2)[C@H](CO)O1	-12.9	-0.2	10.9
CC(C)NC(=O)N(C)C[C@@H]1Oc2ccc(NC(=O)Nc3ccc(F)cc3)cc2C(=O)N([C@H](C)CO)C[C@H]1C	8.6	-0.5	-3.0
C[C@@H](NC(=O)C[C@@H]1CC[C@@H]2[C@H](COC[C@@H](O)CN2C(=O)Nc2ccccc2)O1)c1ccccc1	-1.3	0.0	1.5
C[C@H]1CCCCO[C@@H](CN(C)C(=O)Cc2ccccc2)[C@@H](C)CN([C@@H](C)CO)C(=O)c2cc(NS(=O)(=O)c3cccs3)ccc2O1	.	-0.1	-1.1
COCC(=O)Nc1ccc2c(c1)[C@H]1C[C@@H](CC(=O)NCc3cccnc3)O[C@@H](CO)[C@H]1O2	1.0	-0.2	2.6
CCCC(=O)N(Cc1cc2ccccc2[nH]c1=O)c1ccccc1OC	13.0	.	-5.5
Cc1ccc(NC(=O)CSCC(=O)Nc2ccc(N3CCOCC3)cc2N2CCOCC2)cc1	-3.5	7.0	10.5
Cc1nnc(C)n1/N=C/c1c(O)ccc2ccccc12	1.6	0.0	2.5
COC(=O)C[C@@H]1CC[C@@H]2[C@@H](COc3ccc(NC(=O)c4cc(F)cc(F)c4)cc3C(=O)N2C)O1	-8.7	0.3	11.3
CCCCSc1nc2c(cnn2-c2ccc(C)c(C)c2)c(=O)[nH]1	-17.7	1.2	50.4*
COc1ccc(CNC(=O)C(C#N)c2nc3ccccc3nc2N2CCCC2)cc1 (centres undefined)	17.5	.	.
SMILES	C2C12 statin	E-sel inducer	DENV2 CPE rescue
CCC(=O)N1C[C@@H](C)[C@@H](OC)CN(C)C(=O)c2cc(NC(=O)C3CCCCC3)ccc2OC[C@@H]1C	3.6	0.2	-0.5
CCOC(=O)c1cccc(NC(=O)c2cc(C)nn2-c2ccccc2)c1	-1.5	40.7*	-0.5
Cc1noc(C)c1NC(=O)Nc1ccc2c(c1)CC(=O)N([C@@H](C)CO)C[C@@H](C)[C@@H](CN(C)S(=O)(=O)c1cccs1)O2	-10.4	-9.5	35.8*
CC(C)C#Cc1cnc2c(c1)C(=O)N([C@H](C)CO)C[C@@H](C)[C@@H](CN(C)C(=O)CCN1CCCCC1)O2	3.6	0.3	.
C[C@@H]1CCCCO[C@H](CN(C)C(=O)Nc2ccc(C(F)(F)F)cc2)[C@@H](C)CN([C@H](C)CO)C(=O)c2cc(NS(=O)(=O)c3ccccc3)ccc2O1	.	0.0	37.2*
CC1(C)Cc2ccccc2-c2nc3n(c(=O)c21)CCS3	.	77.4*	1.7
C[C@]12c3[nH]c4cc(-c5ccco5)ccc4c3CCN1C(=O)[C@@H](CC(=O)NCCc1ccccn1)C[C@@H]2C(=O)N1CCOCC1	-0.5	.	49.8*
